Assay results as given in ChEMBL document CHEMBL4017520, “Discovery, Structure-Activity Relationship, and Antiparkinsonian Effect of a Potent and Brain-Penetrant Chemical Series of Positive Allosteric Modulators of Metabotropic Glutamate Receptor 4” (J Med Chem, 2017).
Calls of active or inactive are those of the source. No cut-off for these calls is given here.

Experiments:
[1] = biological target: T1, Metabotropic glutamate receptor 4 (Homo sapiens, UniProt Q14833); experiment: Agonist activity at recombinant human mGlu4 receptor expressed in HEK293 cells co-expressing chimeric Gi/Gq protein assessed as increase in calcium flux at 3 uM after 10 mins by Fluo4-AM dye based fluorescence assay relative to control; assay type: functional, cell-based
How it was run: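 Human mGluR4 co-expressed in HEK293 cells with the chimeric Gi/Gq (GqTOP) protein, loaded with Fluo4-AM. Compound was added alone and calcium signal recorded for 10 min, compared with the buffer-evoked basal signal.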

Rattus norvegicus = species: Rattus norvegicus; experiment: Activity at kainate glutamate receptor in rat cerebral cortex at 10 uM
How it was run: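 Inhibition of orthosteric ligand binding to NMDA, AMPA and kainate receptors on rat cerebral cortex membranes, tested up to 10 μM.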

[2] = biological target: Tyrosine-protein kinase JAK3 (Homo sapiens) (UniProt P52333); experiment: Inhibition of JAK3 (unknown origin) at 10 uM
[3] = biological target: Metabotropic glutamate receptor 3 (Homo sapiens) (UniProt Q14832); experiment: Activity at human mGlu3 receptor expressed in HEK293 cells co-expressing Gi/Gq assessed as effect on intracellular calcium level up to 10 uM after 10 mins by Fluo4-AM dye based fluorescence assay; assay type: functional, cell-based
How it was run: (§1)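 HEK-293 cells transiently expressing the human mGluR with a promiscuous or chimeric G protein were serum-starved 3 h and loaded 1.5 h with 1 μM Fluo4-AM. Compound alone was added in assay buffer, and calcium fluorescence (ex 485/em 525) was recorded for 10 min as agonist readout.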

[4] = biological target: Metabotropic glutamate receptor 5 (Homo sapiens) (UniProt P41594); experiment: Activity at human mGlu5 receptor expressed in HEK293 cells co-expressing Gi/Gq assessed as effect on intracellular calcium level up to 10 uM after 10 mins by Fluo4-AM dye based fluorescence assay; assay type: functional, cell-based; how it was run: as §1
[5] = biological target: Metabotropic glutamate receptor 1 (Homo sapiens) (UniProt Q13255); experiment: Activity at human mGlu1 receptor expressed in HEK293 cells co-expressing Gi/Gq assessed as effect on EC20/EC80 glutamate-induced intracellular calcium level up to 10 uM preincubated for 10 mins followed by glutamate addition measured for 3 mins by Fluo4-AM dye based fluorescence assay; assay type: functional, cell-based
How it was run: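 HEK-293 cells were electroporated with the human mGluR plus a promiscuous or chimeric G protein and cultured 24 h, then serum-starved 3 h. Cells were loaded 1.5 h with 1 μM Fluo4-AM in HBSS/HEPES buffer with probenecid and 0.1% BSA. Compound was added for 10 min, then glutamate at EC20 (PAM) or EC80 (NAM), and fluorescence (ex 485/em 525) was read for 3 min.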

[6] = biological target: D(1A) dopamine receptor (Homo sapiens) (UniProt P21728); experiment: Antagonist activity at D1 receptor (unknown origin) at 10 uM
[7] = biological target: D(2) dopamine receptor (Homo sapiens) (UniProt P14416); experiment: Positive allosteric modulation of D2L receptor (unknown origin) at 10 uM
[8] = biological target: D(2) dopamine receptor (Homo sapiens) (UniProt P14416); experiment: Antagonist activity at D2L receptor (unknown origin) at 10 uM
[9] = biological target: Adenosine receptor A2a (Homo sapiens) (UniProt P29274); experiment: Agonist activity at A2A receptor (unknown origin) at 10 uM
[10] = biological target: Metabotropic glutamate receptor 7 (Homo sapiens) (UniProt Q14831); experiment: Activity at human mGlu7 receptor expressed in HEK293 cells co-expressing Gi/Gq assessed as effect on intracellular calcium level up to 10 uM after 10 mins by Fluo4-AM dye based fluorescence assay; assay type: functional, cell-based; how it was run: as §1
[11] = Ratio of fraction unbound in Sprague-Dawley rat brain at 30 mg/kg, ip after 240 mins to EC50 for rat mGlu4 receptor expressed in HEK293 cells
[12] = Activity at COMT (unknown origin) up to 10 uM; assay type: ADME; settings: human
[13] = Ratio of drug level in Sprague-Dawley rat brain to plasma at 30 mg/kg, ip after 30 mins post dose administered as single dose by LC-MS/MS analysis; assay type: ADME, organism-based; settings: read-out: BPR
How it was run: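 Single dose ip (10 or 30 mg/kg, rat) or oral (10 mg/kg, rat or mouse); plasma Cmax, Tmax, half-life, AUC0−inf derived; brain concentration and brain/plasma ratio at 30 min postdose. Mean of 3 rats or 2 mice.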

[14] = Plasma concentration in Sprague-Dawley rat at 30 mg/kg, ip after 240 mins; assay type: ADME, organism-based
How it was run: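 Rats dosed 30 mg/kg ip; plasma sampled over time, brain measured at 30 and 60 min; brain/plasma ratio averaged over 30 and 60 min.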

[15] = Cmax in Sprague-Dawley rat at 1 mg/kg, iv administered as single dose by LC-MS/MS analysis; assay type: ADME, organism-based; design: dose 1 mg/kg, route intravenous; settings: in vivo
[16] = Cmax in Sprague-Dawley rat plasma at 10 mg/kg, po administered as single dose by LC-MS/MS analysis; assay type: ADME, organism-based; design: dose 10 mg/kg, route oral
How it was run: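 Rats given a single oral dose of 10 mg/kg. The first plasma sample was taken at 15 min, and sampling continued to 24 h postdose. Brain was sampled at 30 min. Values are the mean (±SEM) of 3 rats.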

[17] = Half life in Sprague-Dawley rat at 1 mg/kg, iv administered as single dose by LC-MS/MS analysis; assay type: ADME, organism-based; settings: in vivo
How it was run: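 Single iv dose, 1 mg/kg in rat or 2 mg/kg in mouse; plasma PK parameters derived; brain/plasma ratio taken at 1 h postdose (rat) or 30 min postdose (mouse). Mean of 3 rats; 2 mice for mouse Cmax and brain/plasma.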

[18] = AUC (0 to infinity) in Sprague-Dawley rat plasma at 10 mg/kg, ip administered as single dose by LC-MS/MS analysis; assay type: ADME, organism-based; design: dose 10 mg/kg, time infinity, route intraperitoneal
How it was run: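 Rats dosed ip at 10 or 30 mg/kg. Plasma Cmax, Tmax, half-life and AUC0–inf were determined. Brain concentration was measured 30 min postdose, and brain/plasma ratio was taken at 30 min. Values are the mean (±SEM) of 3 rats.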

[19] = Tmax in Sprague-Dawley rat plasma at 10 mg/kg, ip administered as single dose by LC-MS/MS analysis; assay type: ADME, organism-based
How it was run: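 Single-dose plasma PK after ip (10 or 30 mg/kg) or oral (10 mg/kg) dosing in rats, and oral 10 mg/kg dosing in mice. […] Values are mean ±SEM of 3 rats or 2 mice.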

[20] = Ratio of fraction unbound in Sprague-Dawley rat brain at 30 mg/kg, ip after 120 mins to EC50 for rat mGlu4 receptor expressed in HEK293 cells
[21] = Cmax in C57BL/6 mouse plasma at 10 mg/kg, po administered as single dose by LC-MS/MS analysis; assay type: ADME, organism-based; design: dose 10 mg/kg, route oral
How it was run: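 Mice given 10 mg/kg orally. Plasma Cmax was determined and brain concentration measured at 30 min postdose. Values are the mean (±SEM) of 2 mice.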

[22] = biological target: T1, Metabotropic glutamate receptor 4; experiment: Positive allosteric modulation of recombinant human mGlu4 receptor expressed in HEK293 cells co-expressing chimeric G protein assessed as increase in EC20 glutamate-induced […]; assay type: functional, cell-based
[23] = Drug uptake in Sprague-Dawley rat brain at 10 mg/kg, po after 60 mins post dose administered as single dose by LC-MS/MS analysis; assay type: ADME, organism-based; settings: read-out: Drug uptake
How it was run: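 Rats given a single oral dose of 10 mg/kg. Brain concentrations were measured at 30, 60 and 90 min postdose, and brain AUC0–inf was determined. Values are the mean of three rats. Lower limit of quantification was 1 ng/mL.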

T1 sequence (Q14833 whole entry): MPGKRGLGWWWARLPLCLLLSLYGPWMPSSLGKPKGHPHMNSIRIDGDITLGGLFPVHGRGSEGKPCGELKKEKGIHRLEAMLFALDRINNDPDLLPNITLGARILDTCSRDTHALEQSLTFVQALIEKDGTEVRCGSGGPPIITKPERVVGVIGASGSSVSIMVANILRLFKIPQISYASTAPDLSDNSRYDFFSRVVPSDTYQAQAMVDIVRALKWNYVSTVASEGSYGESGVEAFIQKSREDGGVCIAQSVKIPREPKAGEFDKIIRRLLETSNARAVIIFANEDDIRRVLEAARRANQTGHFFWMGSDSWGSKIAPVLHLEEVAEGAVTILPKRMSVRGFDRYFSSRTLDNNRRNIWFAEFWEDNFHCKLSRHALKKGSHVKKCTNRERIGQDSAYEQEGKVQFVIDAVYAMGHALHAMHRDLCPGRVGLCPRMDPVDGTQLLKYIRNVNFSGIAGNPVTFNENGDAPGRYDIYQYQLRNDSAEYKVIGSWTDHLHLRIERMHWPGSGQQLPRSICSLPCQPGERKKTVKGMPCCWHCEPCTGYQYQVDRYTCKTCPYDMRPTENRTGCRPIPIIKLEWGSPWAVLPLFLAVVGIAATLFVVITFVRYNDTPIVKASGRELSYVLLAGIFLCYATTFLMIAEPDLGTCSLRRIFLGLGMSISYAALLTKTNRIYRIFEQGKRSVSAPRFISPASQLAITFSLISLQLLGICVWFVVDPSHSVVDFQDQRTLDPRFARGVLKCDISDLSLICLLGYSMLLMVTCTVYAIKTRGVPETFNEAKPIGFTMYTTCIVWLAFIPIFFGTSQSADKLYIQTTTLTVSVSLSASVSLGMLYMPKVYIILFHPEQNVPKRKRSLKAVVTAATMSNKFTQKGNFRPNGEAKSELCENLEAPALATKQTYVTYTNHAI
Sequence of D(2) dopamine receptor (Homo sapiens) (P14416 whole entry): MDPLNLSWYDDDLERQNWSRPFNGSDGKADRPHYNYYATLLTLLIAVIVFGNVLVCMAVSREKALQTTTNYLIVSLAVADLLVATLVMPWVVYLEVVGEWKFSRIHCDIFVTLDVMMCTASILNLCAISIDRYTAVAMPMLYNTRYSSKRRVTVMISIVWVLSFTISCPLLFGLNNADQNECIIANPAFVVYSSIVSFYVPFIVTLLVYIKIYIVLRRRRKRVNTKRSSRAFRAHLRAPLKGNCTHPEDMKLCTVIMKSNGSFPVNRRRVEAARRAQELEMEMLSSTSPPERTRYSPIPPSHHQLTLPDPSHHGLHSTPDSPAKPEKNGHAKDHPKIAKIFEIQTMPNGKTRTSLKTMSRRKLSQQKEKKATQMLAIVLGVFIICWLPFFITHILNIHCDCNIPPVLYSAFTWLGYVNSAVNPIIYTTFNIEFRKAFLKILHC
Sequence of D(1A) dopamine receptor (Homo sapiens) (P21728 whole entry): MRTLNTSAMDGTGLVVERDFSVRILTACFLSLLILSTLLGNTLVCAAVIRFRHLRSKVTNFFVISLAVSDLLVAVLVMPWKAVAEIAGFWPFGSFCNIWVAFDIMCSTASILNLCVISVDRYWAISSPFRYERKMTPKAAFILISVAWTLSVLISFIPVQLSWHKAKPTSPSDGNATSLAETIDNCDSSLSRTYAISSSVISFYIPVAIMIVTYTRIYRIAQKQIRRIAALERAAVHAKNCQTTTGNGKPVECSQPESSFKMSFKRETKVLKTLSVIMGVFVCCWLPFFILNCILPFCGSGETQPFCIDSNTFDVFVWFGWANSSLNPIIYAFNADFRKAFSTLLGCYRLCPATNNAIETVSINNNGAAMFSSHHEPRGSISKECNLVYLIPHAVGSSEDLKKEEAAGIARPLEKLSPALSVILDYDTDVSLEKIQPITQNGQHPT
Sequence of Metabotropic glutamate receptor 1 (Homo sapiens) (Q13255 19-1194 limits assumed): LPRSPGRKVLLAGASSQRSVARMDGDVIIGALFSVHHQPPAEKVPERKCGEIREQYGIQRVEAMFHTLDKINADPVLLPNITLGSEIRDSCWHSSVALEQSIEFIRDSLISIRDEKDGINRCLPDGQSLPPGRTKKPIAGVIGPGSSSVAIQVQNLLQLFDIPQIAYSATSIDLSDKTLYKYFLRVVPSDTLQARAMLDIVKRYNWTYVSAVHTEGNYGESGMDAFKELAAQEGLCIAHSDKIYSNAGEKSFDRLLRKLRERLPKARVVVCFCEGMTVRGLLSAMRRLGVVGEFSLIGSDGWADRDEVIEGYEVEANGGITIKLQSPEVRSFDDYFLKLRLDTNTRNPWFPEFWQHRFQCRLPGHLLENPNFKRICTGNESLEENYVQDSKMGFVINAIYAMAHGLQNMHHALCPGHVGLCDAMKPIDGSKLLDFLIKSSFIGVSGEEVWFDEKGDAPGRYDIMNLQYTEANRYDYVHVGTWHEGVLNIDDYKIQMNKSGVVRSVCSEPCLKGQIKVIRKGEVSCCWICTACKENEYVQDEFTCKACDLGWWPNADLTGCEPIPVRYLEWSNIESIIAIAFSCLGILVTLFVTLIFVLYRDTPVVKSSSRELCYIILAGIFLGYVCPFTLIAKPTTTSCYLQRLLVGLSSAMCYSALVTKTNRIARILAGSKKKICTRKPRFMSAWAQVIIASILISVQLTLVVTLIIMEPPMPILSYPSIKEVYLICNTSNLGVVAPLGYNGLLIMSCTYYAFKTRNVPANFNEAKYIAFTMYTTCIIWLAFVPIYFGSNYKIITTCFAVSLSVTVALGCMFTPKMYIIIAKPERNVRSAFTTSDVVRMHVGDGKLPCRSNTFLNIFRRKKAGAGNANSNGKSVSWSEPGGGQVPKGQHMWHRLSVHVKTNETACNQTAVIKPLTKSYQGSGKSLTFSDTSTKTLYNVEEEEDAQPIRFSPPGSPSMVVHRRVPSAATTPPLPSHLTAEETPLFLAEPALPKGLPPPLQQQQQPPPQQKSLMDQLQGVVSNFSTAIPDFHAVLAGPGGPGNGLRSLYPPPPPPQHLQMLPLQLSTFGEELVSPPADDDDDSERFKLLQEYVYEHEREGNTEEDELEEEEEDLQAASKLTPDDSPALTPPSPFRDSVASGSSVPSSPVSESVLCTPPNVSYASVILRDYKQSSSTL
Sequence of Tyrosine-protein kinase JAK3 (Homo sapiens) (P52333 whole entry): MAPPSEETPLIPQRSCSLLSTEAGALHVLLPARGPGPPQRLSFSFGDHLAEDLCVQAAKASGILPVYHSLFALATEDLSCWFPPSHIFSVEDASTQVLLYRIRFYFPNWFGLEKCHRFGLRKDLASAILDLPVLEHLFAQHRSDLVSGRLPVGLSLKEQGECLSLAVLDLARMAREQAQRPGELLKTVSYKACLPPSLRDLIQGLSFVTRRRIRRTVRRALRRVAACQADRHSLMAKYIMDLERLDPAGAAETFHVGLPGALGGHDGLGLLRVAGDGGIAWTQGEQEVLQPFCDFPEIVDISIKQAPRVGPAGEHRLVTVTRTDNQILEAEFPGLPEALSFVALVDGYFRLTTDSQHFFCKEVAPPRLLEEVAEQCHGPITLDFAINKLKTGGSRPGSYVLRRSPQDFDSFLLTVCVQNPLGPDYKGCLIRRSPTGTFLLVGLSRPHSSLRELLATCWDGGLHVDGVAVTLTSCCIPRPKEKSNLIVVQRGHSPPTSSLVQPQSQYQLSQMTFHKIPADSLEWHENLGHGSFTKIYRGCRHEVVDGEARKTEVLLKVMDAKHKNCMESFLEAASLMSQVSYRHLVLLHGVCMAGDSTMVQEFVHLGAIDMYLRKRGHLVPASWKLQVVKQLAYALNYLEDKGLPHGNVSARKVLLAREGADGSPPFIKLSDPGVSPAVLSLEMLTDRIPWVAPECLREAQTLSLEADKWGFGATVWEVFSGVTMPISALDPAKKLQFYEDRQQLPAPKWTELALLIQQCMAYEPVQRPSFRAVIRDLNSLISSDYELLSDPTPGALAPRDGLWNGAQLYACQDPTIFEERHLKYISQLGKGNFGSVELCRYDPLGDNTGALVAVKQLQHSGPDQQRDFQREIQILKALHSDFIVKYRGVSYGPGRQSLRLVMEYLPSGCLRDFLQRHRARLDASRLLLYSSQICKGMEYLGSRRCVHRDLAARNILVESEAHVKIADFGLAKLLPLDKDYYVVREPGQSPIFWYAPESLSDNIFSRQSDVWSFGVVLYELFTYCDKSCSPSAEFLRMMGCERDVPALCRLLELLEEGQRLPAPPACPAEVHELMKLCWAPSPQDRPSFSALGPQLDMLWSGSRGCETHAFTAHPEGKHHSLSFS
Sequence of Metabotropic glutamate receptor 3 (Homo sapiens) (Q14832 23-879 limits assumed): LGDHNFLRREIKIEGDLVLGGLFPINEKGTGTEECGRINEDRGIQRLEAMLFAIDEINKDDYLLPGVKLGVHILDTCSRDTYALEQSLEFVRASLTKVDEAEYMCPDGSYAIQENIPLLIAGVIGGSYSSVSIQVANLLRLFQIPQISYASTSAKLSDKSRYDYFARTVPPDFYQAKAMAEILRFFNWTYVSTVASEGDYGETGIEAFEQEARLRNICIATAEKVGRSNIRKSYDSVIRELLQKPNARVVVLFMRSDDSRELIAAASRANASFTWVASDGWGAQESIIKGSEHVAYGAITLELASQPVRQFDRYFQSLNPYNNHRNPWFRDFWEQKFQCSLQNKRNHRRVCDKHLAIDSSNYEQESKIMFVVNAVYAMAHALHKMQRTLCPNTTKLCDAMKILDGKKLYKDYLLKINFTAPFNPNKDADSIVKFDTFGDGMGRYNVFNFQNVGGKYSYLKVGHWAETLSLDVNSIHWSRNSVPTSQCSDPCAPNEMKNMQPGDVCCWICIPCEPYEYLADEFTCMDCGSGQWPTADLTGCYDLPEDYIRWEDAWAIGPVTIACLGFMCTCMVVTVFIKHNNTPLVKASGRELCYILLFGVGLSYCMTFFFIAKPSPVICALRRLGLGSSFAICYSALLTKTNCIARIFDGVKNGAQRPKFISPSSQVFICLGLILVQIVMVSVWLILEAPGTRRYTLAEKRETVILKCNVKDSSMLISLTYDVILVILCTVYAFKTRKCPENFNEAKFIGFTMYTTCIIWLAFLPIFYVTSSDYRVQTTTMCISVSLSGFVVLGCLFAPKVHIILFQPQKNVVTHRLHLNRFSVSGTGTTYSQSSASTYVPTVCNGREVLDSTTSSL

Structure (SMILES): O/N=c1\cc(-c2cc3cccn3cn2)oc2ccc(OCCN3CCOCC3)cc12 [listing 1 of 2 here]
- Activity [1]: 19%
- Activity (Rattus norvegicus): inactive
- inhibition [2]: inactive
- Activity [3]: inactive
- Activity [4]: inactive
- Activity [5]: inactive
- Activity [6]: inactive
- Activity [7]: inactive
- Activity [8]: inactive
- Activity [9]: inactive
- Activity [10]: inactive

Structure (SMILES): O/N=c1\cc(-c2cc3cccn3cn2)oc2ccc(OCCN3CCOCC3)cc12 [listing 2 of 2 here]
- Ratio [11]: 0.2
- Activity [12]: Not Active
- Kp at 0.5 h [13]: 3.1
- concentration at 4 h [14]: 99 ng/mL
- Cmax [15]: 444 ng/mL
- Cmax [16]: 135 ng/mL
- half-life [17]: 44 min
- AUC(0-inf) [18]: 2240 ng·h/mL
- Tmax [19]: 15 min
- Ratio [20]: 1.1
- Cmax [21]: 229 ng/mL
- EC50 [22]: 70 nM
- concentration at 1 h [23]: 262 ng/g
